# Measured values reported in ChEMBL document CHEMBL1148736, “N-Acylthiadiazolines, a new class of liver X receptor agonists with selectivity for LXRbeta” (J Med Chem, 2007).
# The source made the active and inactive calls. No cut-off for these calls is given here.
# Columns and labels:
# [1] = Bioavailability in C57BL/6 mouse at 20 mg/kg, po; type: ADME, organism-based; details: in vivo
# Summary of the method: (§1)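 Mouse PK study, IV and PO; compound formulated at 2.5 mg/mL in PEG300/Tween 80 (4:1). IV dose 5 mpk (AUC, Cmax, clearance, Vss); oral dose 20 mpk (AUC, Cmax, bioavailability, t1/2).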
# [2] = AUC in C57BL/6 mouse at 5 mg/kg, iv; type: ADME, organism-based; parameters: dose 5 mg/kg, route intravenous; details: plasma; summary of the method: as §1
# Macrophage [3] = assay: Induction of ABCA1 gene expression in LXRalpha deficient mouse macrophages; type: functional, cell-based
# Summary of the method: (§2)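 Thioglycollate-elicited peritoneal macrophages from LXR-null mice, plated 24 h. Treated as for THP-1 without PMA: 2% lipoprotein-deficient serum medium, compound in DMSO for 24 h. ABCA1 mRNA by TaqMan qRT-PCR with 36B4 control, fold vs DMSO. Two concentrations used.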
# [4] = Volume of distribution at steady state in C57BL/6 mouse at 5 mg/kg, iv; type: ADME, organism-based; parameters: dose 5 mg/kg, route intravenous; details: in vivo, read-out: Vss; summary of the method: as §1
# Liver = assay: Effect on SREBP1c gene expression in C57BL/6 mouse liver; type: functional, tissue-based
# Summary of the method: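 Male C57BL/6 mice, 10 weeks old, chow-fed, gavaged daily with vehicle or compound (20–200 mpk) for 3 days. Fasted overnight before the last dose; killed 3 h later. Tissue RNA analysed by TaqMan qRT-PCR.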
# HepG2 = assay: Increase in FAS gene expression in HepG2 cells at 1 uM relative to GW-3965; type: functional, Homo sapiens
# [5] = AUC in C57BL/6 mouse at 20 mg/kg, po; type: ADME, organism-based; parameters: dose 20 mg/kg, route oral; details: plasma; summary of the method: as §1
# THP-1 = assay: Increase in ABCA1 gene expression in THP1 cells at 10 uM relative to GW-3965; type: functional, Homo sapiens
# Summary of the method: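 THP-1 cells differentiated with 40 ng/mL PMA for 1 day, then switched to RPMI with 2% lipoprotein-deficient FBS. Compound added 6 h later at 1 or 10 µM in DMSO, incubated 24 h. ABCA1 mRNA by one-step TaqMan qRT-PCR, triplicate, multiplexed with 36B4; fold induction vs DMSO, expressed relative to reference dual agonist.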
# [6] = molecular target: T1, Bile acid receptor (Homo sapiens) (UniProt Q96RI1); assay: Activity at FXR by cell based assay; type: functional
# T1 sequence (whole entry): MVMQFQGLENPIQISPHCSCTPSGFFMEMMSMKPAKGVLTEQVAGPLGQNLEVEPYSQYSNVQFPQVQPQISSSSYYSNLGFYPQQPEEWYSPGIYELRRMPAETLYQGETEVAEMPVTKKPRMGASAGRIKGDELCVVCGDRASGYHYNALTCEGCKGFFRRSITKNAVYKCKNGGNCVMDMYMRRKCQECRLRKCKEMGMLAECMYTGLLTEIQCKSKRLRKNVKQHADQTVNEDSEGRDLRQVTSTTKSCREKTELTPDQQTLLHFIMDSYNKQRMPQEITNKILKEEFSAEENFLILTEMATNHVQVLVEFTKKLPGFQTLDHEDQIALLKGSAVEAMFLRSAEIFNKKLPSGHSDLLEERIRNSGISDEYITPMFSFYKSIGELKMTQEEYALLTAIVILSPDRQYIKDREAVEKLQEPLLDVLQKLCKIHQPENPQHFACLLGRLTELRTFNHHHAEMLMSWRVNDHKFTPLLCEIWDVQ
# [7] = molecular target: T2, Oxysterols receptor LXR-beta (Homo sapiens, UniProt P55055); assay: Activity at human LXRbeta by Gal4 transactivation assay
# T2 sequence (P55055 whole entry): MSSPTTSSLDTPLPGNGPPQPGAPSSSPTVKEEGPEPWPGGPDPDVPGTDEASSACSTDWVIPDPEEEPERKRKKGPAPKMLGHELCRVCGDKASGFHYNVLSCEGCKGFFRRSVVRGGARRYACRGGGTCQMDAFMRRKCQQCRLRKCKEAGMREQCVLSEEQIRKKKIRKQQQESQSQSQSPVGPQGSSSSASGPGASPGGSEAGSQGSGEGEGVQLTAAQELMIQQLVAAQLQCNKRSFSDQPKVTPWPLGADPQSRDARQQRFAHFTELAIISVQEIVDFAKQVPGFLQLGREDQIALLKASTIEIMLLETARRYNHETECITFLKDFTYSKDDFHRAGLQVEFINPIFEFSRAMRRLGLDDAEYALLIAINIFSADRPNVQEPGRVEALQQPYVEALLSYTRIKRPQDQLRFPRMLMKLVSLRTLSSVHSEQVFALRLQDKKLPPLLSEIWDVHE
# Summary of the method: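 GAL4 DBD fused to hLXRα or hLXRβ LBD in pcDNA3, co-transfected into HepG2 with luciferase reporter. Cells in DMEM with 10% lipoprotein-deficient FBS, 7.5 µM lovastatin, 100 µM mevalonic acid. Ligand added 24 h post-transfection as 11-point curves from 10 µM; luciferase read after 16 h. Run in quadruplicate. %E = max fold induction vs max fold induction of reference dual agonist in same experiment.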
# [8] = Stability in human liver microsomes at 1 uM after 30 mins; type: ADME, Microsome; details: read-out: Stability
# Summary of the method: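 Incubated at 1 µM with human liver microsomes; percent parent remaining measured at 30 min.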
# [9] = Cmax in C57BL/6 mouse at 20 mg/kg, po; type: ADME, organism-based; parameters: dose 20 mg/kg, route oral; details: in vivo; summary of the method: as §1
# [10] = molecular target: T3, Nuclear receptor subfamily 1 group I member 2 (Homo sapiens, UniProt O75469); assay: Activity at PXR by cell based assay; type: functional
# T3 sequence (O75469 whole entry): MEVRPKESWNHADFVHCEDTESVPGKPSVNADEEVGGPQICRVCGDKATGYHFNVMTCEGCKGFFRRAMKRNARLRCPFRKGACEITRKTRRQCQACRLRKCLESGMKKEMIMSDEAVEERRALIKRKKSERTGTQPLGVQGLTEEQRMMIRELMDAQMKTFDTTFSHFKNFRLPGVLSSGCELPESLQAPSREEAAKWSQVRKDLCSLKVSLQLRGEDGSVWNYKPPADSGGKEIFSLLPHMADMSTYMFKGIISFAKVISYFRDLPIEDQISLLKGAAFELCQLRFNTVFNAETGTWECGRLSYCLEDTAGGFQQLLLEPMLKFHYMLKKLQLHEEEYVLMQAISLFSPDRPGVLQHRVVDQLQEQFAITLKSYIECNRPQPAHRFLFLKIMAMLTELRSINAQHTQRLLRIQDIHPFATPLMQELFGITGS
# [11] = Clearance in C57BL/6 mouse at 5 mg/kg, iv; type: ADME, organism-based; parameters: dose 5 mg/kg, route intravenous; details: in vivo; summary of the method: as §1
# Macrophage [12] = assay: Induction of ABCA1 gene expression in LXRbeta deficient mouse macrophages; type: functional, cell-based; summary of the method: as §2
# Macrophage [13] = assay: Induction of APO-AI-dependent cholesterol efflux in mouse macrophages; type: functional, cell-based
# Summary of the method: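 Peritoneal macrophages labelled 24 h with [3H]cholesterol (1.0 µCi/mL) plus ACAT inhibitor 58-035 (2 µg/mL), with compound. Then 2–4 h equilibration in label-free medium with compound. Efflux for 4 h into DMEM/0.2% BSA with or without apoAI (15 µg/mL). apoAI-dependent efflux = medium radioactivity as % of total cell plus medium. Triplicate.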
structure (smiles),measurement,setting,value
COc1cccc(C2SC(c3ccc(Cl)cc3)=NN2C(=O)c2c(F)cc(F)cc2F)c1OC (racemic),bioavailability,[1],28%
same,AUC,[2],7140 ng·h/mL
same,Activity,Macrophage [3],Active
same,Vd,[4],1.65 L/kg
same,Activity,Liver,inactive
same,Activity,HepG2,10%
same,AUC,[5],7920 ng·h/mL
same,Activity,THP-1,59%
same,Activity,[6],inactive
same,EC50,[7],98 nM
same,"remaining at 0.5 h, 1 µM",[8],70%
same,Cmax,[9],4.9 µM
same,Activity,[10],Not Active
same,clearance,[11],12.2 mL/min/kg
same,Activity,Macrophage [12],Active
same,Activity,Macrophage [13],Active
